Measured values taken from ChEMBL document CHEMBL3526018, “Metabolites of PPI-2458, a selective, irreversible inhibitor of methionine aminopeptidase-2: structure determination and in vivo activity” (Drug Metab Dispos, 2013).
Active and inactive are the calls of the source. The calls are words filed in the database; no cut-off is given here.

How the values were obtained:
Rattus norvegicus [1] = experiment: Inhibition of MetAP2 level in Sprague-Dawley rat lung assessed as free enzyme level at 0.3 mg/kg, po by ELISA; type: functional, organism-based; design: dose 0.3 mg/kg
Summary of the method: (§1)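 Male Sprague-Dawley rats (200-225 g, n=3 per group) were dosed once IV at 0.3 mg/kg or PO at 0.3 or 3.0 mg/kg, in 11% HPCD in water. Blood, liver, lung, thymus and pooled non-mesenteric lymph nodes were taken at ~24 h and lysed or homogenized with NP-40. Free MetAP2 was measured by ELISA and expressed as % of vehicle.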

CYP3A5 (Homo sapiens) [2] = experiment: Ratio of Vmax to Km for human recombinant CYP3A5 assessed as ((3R,4S,5S,6R)-4-((2R,3R)-3-(((R)-3,3-dimethyloxiran-2-yl)methyl)-2-methyloxiran-2-yl)-5-methoxy-1-oxaspiro[2.5]octan-6-yl ((R)-1-amino-3-methyl-1-oxobutan-2-yl)carbamate) formation; details: recombinant enzyme
CYP3A4 (Homo sapiens) [3] = experiment: Activity of human recombinant CYP3A4 assessed as ((3R,4S,5S,6R)-4-((2R,3R)-3-(((S)-3,3-dimethyloxiran-2-yl)methyl)-2-methyloxiran-2-yl)-5-methoxy-1-oxaspiro[2.5]octan-6-yl ((R)-1-amino-3-methyl-1-oxobutan-2-yl)carbamate) formation per pmol of enzyme
[4] = target: Methionine aminopeptidase 2 (Homo sapiens) (UniProt P50579); experiment: Inhibition of human MetAP2 assessed as remaining enzyme activity after 1 hr
Methionine aminopeptidase 2 (Homo sapiens), sequence (P50579 2-478 limits assumed): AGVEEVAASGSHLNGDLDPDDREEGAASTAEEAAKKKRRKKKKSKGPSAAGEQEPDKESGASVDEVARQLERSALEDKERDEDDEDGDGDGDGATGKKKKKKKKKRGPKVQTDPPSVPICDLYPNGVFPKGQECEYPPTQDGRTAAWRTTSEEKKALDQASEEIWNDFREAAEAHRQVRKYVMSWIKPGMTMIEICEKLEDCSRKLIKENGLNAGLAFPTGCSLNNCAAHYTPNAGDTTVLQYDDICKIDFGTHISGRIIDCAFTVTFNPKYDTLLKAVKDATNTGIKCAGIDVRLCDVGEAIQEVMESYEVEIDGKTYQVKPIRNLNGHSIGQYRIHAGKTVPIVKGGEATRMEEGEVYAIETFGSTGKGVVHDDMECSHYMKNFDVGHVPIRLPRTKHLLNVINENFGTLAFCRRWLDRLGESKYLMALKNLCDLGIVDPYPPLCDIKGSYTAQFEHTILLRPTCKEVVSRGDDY
Summary of the method: (§2)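 The hMetAP2 assay follows the fraction of active enzyme remaining during an 8 h incubation with inhibitor, relative to an enzyme-only control.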

CYP3A4 (Homo sapiens) [5] = experiment: Activity of human recombinant CYP3A4 assessed as ((3R,4S,5S,6R)-4-((2R,3R)-3-(((R)-3,3-dimethyloxiran-2-yl)methyl)-2-methyloxiran-2-yl)-5-methoxy-1-oxaspiro[2.5]octan-6-yl ((R)-1-amino-3-methyl-1-oxobutan-2-yl)carbamate) formation per pmol of enzyme
Liver microsome [6] = experiment: Metabolic stability in human liver microsomes assessed as retention time of ((3R,4S,5S,6R)-5-methoxy-4-((2R,3R)-2-methyl-3-(3-methylbut-2-en-1-yl)oxiran-2-yl)-1-oxaspiro[2.5]octan-6-yl ((R)-1-amino-3-hydroxy-3-methyl-1-oxobutan-2-yl)carbamate) at 5 mM by LC/MS analysis; type: ADME; details: 5000 µM
Summary of the method: (§3)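 Liver microsomes (pooled male/female) in 100 mM KPO4 pH 7.4 with PPI-2458 (5 mM stock), pre-incubated 5 min at 37°C, then 10 mM NADPH added; 20 min at 37°C with shaking. Time-zero and no-NADPH controls. Quenched with CH3CN; supernatant dried and redissolved in water. Analysed by LC-MS, ESI+ full scan 300–800 amu, C18 column, 10→50% B gradient.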

Liver microsome [7] = experiment: Metabolic stability in rat liver microsomes assessed as retention time of ((3R,4S,5S,6R)-4-((2R,3R)-3-(((R)-3,3-dimethyloxiran-2-yl)methyl)-2-methyloxiran-2-yl)-5-methoxy-1-oxaspiro[2.5]octan-6-yl ((R)-1-amino-3-methyl-1-oxobutan-2-yl)carbamate) at 5 mM by LC/MS analysis; type: ADME; details: 5000 µM; summary of the method: as §3
[8] = Metabolic stability in monkey liver microsomes assessed as retention time of ((3R,4S,5S,6R)-4-((2R,3R)-3-((E)-4-hydroxy-3-methylbut-2-en-1-yl)-2-methyloxiran-2-yl)-5-methoxy-1-oxaspiro[2.5]octan-6-yl((R)-1-amino-3-methyl-1-oxobutan-2-yl)carbamate) at 5 mM by LC/MS analysis; type: ADME, Macaca mulatta; details: rhesus monkey, 5000 µM; summary of the method: as §3
Rattus norvegicus [9] = experiment: Inhibition of MetAP2 level in Sprague-Dawley rat lymph nodes assessed as free enzyme level at 0.3 mg/kg, po by ELISA; type: functional, organism-based; design: dose 0.3 mg/kg; summary of the method: as §1
Rattus norvegicus [10] = experiment: Inhibition of MetAP2 level in Sprague-Dawley rat whole blood assessed as free enzyme level at 0.3 mg/kg, iv by ELISA; type: functional, organism-based; design: dose 0.3 mg/kg; summary of the method: as §1
Liver microsome [11] = experiment: Metabolic stability in rat liver microsomes assessed as retention time of ((3R,4S,5S,6R)-4-((2R,3R)-3-(((S)-3,3-dimethyloxiran-2-yl)methyl)-2-methyloxiran-2-yl)-5-methoxy-1-oxaspiro[2.5]octan-6-yl ((R)-1-amino-3-methyl-1-oxobutan-2-yl)carbamate) at 5 mM by LC/MS analysis; type: ADME; details: 5000 µM; summary of the method: as §3
Liver microsome [12] = experiment: Metabolic stability in human liver microsomes assessed as retention time of ((3R,4S,5S,6R)-4-((2R,3R)-3-(((S)-3,3-dimethyloxiran-2-yl)methyl)-2-methyloxiran-2-yl)-5-methoxy-1-oxaspiro[2.5]octan-6-yl ((R)-1-amino-3-methyl-1-oxobutan-2-yl)carbamate) at 5 mM by LC/MS analysis; type: ADME; details: 5000 µM
[13] = AUC (0 to t hrs) in non-Hodgkin lymphoma patient at 15 mg, po alternate days for 21 days; type: ADME, organism-based; details: human, in vivo
Summary of the method: (§4)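 Oral PPI-2458 given every other day to lymphoma patients. Plasma sampled pre-dose and at 15 min, 30 min, 1, 2, 3, 4, 6, 8, 24 and 48 h after the first dose. Parent and metabolites were measured by LC-MS/MS after protein precipitation, evaporation and reconstitution. CL/F was computed only for parent and summed analytes. For metabolites, t1/2 is an apparent first-phase value.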

CYP3A4 (Homo sapiens) [14] = experiment: Activity of human recombinant CYP3A4 assessed as ((3R,4S,5S,6R)-5-methoxy-4-((2R,3R)-2-methyl-3-(3-methylbut-2-en-1-yl)oxiran-2-yl)-1-oxaspiro[2.5]octan-6-yl ((R)-1-amino-3-hydroxy-3-methyl-1-oxobutan-2-yl)carbamate) formation; details: recombinant enzyme
[15] = target: Methionine aminopeptidase 2 (Homo sapiens) (UniProt P50579); experiment: Inhibition of human MetAP2 assessed as remaining enzyme activity after 8 hrs; design: concentration or dose not given beside the values; summary of the method: as §2
CYP3A5 (Homo sapiens) [16] = experiment: Activity of human recombinant CYP3A5 assessed as ((3R,4S,5S,6R)-4-((2R,3R)-3-((E)-4-hydroxy-3-methylbut-2-en-1-yl)-2-methyloxiran-2-yl)-5-methoxy-1-oxaspiro[2.5]octan-6-yl((R)-1-amino-3-methyl-1-oxobutan-2-yl)carbamate) formation per pmol of enzyme
[17] = Half life in non-Hodgkin lymphoma patient at 15 mg, po alternate days for 21 days; type: ADME, organism-based; details: human, in vivo; summary of the method: as §4
Cytochrome P450 3A4 = Cytochrome P450 3A4 (Homo sapiens, UniProt P08684); experiment: Inhibition of CYP3A4 activity in human liver microsomes using nifedipine as a substrate by LC/MS analysis; type: ADME
Cytochrome P450 3A4, sequence (P08684 whole entry): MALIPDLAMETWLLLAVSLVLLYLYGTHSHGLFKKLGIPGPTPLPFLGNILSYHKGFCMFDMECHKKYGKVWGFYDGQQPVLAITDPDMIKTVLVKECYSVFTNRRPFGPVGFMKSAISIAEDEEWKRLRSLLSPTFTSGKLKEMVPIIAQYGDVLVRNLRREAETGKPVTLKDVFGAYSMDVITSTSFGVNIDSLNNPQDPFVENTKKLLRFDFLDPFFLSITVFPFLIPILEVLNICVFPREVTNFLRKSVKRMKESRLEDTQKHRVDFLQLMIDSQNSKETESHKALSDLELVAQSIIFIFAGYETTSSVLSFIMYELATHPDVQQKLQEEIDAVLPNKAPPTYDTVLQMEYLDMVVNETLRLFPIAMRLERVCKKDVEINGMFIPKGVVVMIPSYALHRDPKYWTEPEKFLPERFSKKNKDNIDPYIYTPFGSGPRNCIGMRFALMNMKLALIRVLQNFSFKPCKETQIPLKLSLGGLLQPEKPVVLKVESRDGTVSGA

CYP3A5 (Homo sapiens) [18] = experiment: Activity of human recombinant CYP3A5 assessed as ((3R,4S,5S,6R)-4-((2R,3R)-3-(((R)-3,3-dimethyloxiran-2-yl)methyl)-2-methyloxiran-2-yl)-5-methoxy-1-oxaspiro[2.5]octan-6-yl ((R)-1-amino-3-methyl-1-oxobutan-2-yl)carbamate) formation per pmol of enzyme

For `CO[C@@H]1[C@H](OC(=O)N[C@@H](C(N)=O)C(C)C)CC[C@]2(CO2)[C@H]1[C@@]1(C)O[C@@H]1CC=C(C)C` [PPI-2458], the inhibition (Rattus norvegicus [1]) was “Active”, the Vmax/Km (CYP3A5 (Homo sapiens) [2]) was 0.17 µL/min and the Vmax (CYP3A4 (Homo sapiens) [3]) was 2.97 pmol/min. The Activity [4] was 12%, the Vmax (CYP3A4 (Homo sapiens) [5]) was 2.7 pmol/min and the Drug metabolism (Liver microsome [6]) was “metabolite_detected”. The Drug metabolism (Liver microsome [7]) was “metabolite_detected”, the Drug metabolism [8] was “metabolite_detected” and the inhibition (Rattus norvegicus [9]) was “Active”. For the same compound, the inhibition (Rattus norvegicus [10]) was “Active”, the Drug metabolism (Liver microsome [11]) was “metabolite_detected” and the Drug metabolism (Liver microsome [12]) was “metabolite_detected”. It also gave an AUC(0-t) at 504 h [13] of 43.9 ng·h/mL, a Km (CYP3A4 (Homo sapiens) [14]) of 27 µM and an Activity [15] of 2.8%. The Vmax (CYP3A5 (Homo sapiens) [16]) was 0.8 pmol/min, the half-life [17] was 1.6 h and the Ki (Cytochrome P450 3A4) was 403 µM. For the same compound, the Vmax (CYP3A5 (Homo sapiens) [18]) was 2.86 pmol/min.
